Measurements from ChEMBL document CHEMBL4219194, “Diversity-oriented synthesis of pyrazoles derivatives from flavones and isoflavones leads to the discovery of promising reversal agents of fluconazole resistance in Candida albicans” (2018).
Converted amounts (≈) assume the structure as drawn.

How the values were obtained:
Type in all cases: functional
[1] = tested on: Candida albicans; experiment: Antifungal activity against Candida albicans SC5314 after 48 hrs by broth microdilution method; conditions: SC5314, 48 h
How it was run: (§1)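 MIC80 read by broth microdilution, with fluconazole as the positive antifungal agent. Values are reported in µg/mL as means of three independent experiments. Strains: wild-type SC5314 and DSY654, which lacks the Cdr1 and Cdr2 efflux pumps.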

[2] = tested on: Candida albicans; experiment: Potentiation of fluconazole-induced antifungal activity against fluconazole-resistant Candida albicans 28A assessed as fluconazole MIC80 after 48 hrs by broth microdilution checkerboard method
How it was run: (§2)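 Checkerboard dose-response matrix on strain 28A with gradients of fluconazole and the test compound in RPMI 1640, read after 48 h at 35 °C. MIC80 is taken alone and in combination, and FICI is calculated. Synergy is FICI ≤0.5, indifference >0.5-4, and antagonism >4.0.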

[3] = tested on: Candida albicans; experiment: Synergistic antifungal activity against fluconazole-resistant Candida albicans 28A after 48 hrs in presence of fluconazole by broth microdilution checkerboard method; how it was run: as §2
[4] = tested on: Candida albicans; experiment: Antifungal activity against fluconazole-resistant Candida albicans 28A after 48 hrs by broth microdilution method
How it was run: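 Clinical fluconazole-resistant isolates tested in broth microdilution with the compound alone. The endpoint is MIC80, the lowest concentration giving 80% growth inhibition, in µg/mL.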

[5] = tested on: Candida albicans; experiment: Potentiation of fluconazole-induced antifungal activity against fluconazole-resistant Candida albicans 28A after 48 hrs by broth microdilution checkerboard method; how it was run: as §2
[6] = tested on: Candida albicans; experiment: Antifungal activity against CDR1 and CDR2 efflux pump deficient Candida albicans DSY654 after 48 hrs by broth microdilution method; conditions: DSY654, 48 h; how it was run: as §1

SMILES: COc1ccc(-c2c[nH]nc2-c2ccc(O)cc2O)cc1
- MIC80 [1]: > 128 µg/mL
- MIC80 [2]: > 128 µg/mL
- MIC80 [3]: > 128 µg/mL
- MIC80 [4]: > 128 µg/mL
- fractional inhibitory concentration index (FICI) [5]: 2
- MIC80 [6]: > 128 µg/mL

SMILES: Oc1ccccc1-c1cc(-c2ccccc2)[nH]n1
- MIC80 [1]: 16 µg/mL (≈ 67.7 µM)
- MIC80 [2]: 2 µg/mL
- MIC80 [3]: 16 µg/mL
- MIC80 [4]: 64 µg/mL (≈ 271 µM)
- fractional inhibitory concentration index (FICI) [5]: 0.266
- MIC80 [6]: 8 µg/mL (≈ 33.9 µM)

SMILES: COc1ccc(C2=CC(c3c(O)cc(OC)cc3OC)=NCCN2)cc1
- MIC80 [1]: > 128 µg/mL
- MIC80 [2]: > 128 µg/mL
- MIC80 [3]: > 128 µg/mL
- MIC80 [4]: > 128 µg/mL
- fractional inhibitory concentration index (FICI) [5]: 2
- MIC80 [6]: 16 µg/mL (≈ 45.1 µM)

SMILES: OCCn1cc(-c2ccc(O)cc2)c(-c2ccc(O)cc2O)n1
- MIC80 [1]: > 128 µg/mL
- MIC80 [2]: > 128 µg/mL
- MIC80 [3]: > 128 µg/mL
- MIC80 [4]: > 128 µg/mL
- fractional inhibitory concentration index (FICI) [5]: 2
- MIC80 [6]: > 128 µg/mL

SMILES: COc1ccc(-c2cn[nH]c2-c2c(O)cc(O)cc2O)cc1
- MIC80 [1]: > 128 µg/mL
- MIC80 [2]: > 128 µg/mL
- MIC80 [3]: > 128 µg/mL
- MIC80 [4]: > 128 µg/mL
- fractional inhibitory concentration index (FICI) [5]: 2
- MIC80 [6]: > 128 µg/mL

SMILES: Oc1ccc(C2=NCCNC(c3ccccc3)=C2)c(O)c1O
- MIC80 [1]: > 128 µg/mL
- MIC80 [2]: > 128 µg/mL
- MIC80 [3]: > 128 µg/mL
- MIC80 [4]: > 128 µg/mL
- fractional inhibitory concentration index (FICI) [5]: 2
- MIC80 [6]: 32 µg/mL (≈ 108 µM)

SMILES: Oc1ccccc1C1=NCCNC(c2ccccc2)=C1
- MIC80 [1]: > 128 µg/mL
- MIC80 [2]: > 128 µg/mL
- MIC80 [3]: > 128 µg/mL
- MIC80 [4]: > 128 µg/mL
- fractional inhibitory concentration index (FICI) [5]: 2
- MIC80 [6]: > 128 µg/mL

SMILES: OCCn1ncc(-c2ccc(O)cc2)c1-c1ccc(O)cc1O
- MIC80 [1]: > 128 µg/mL
- MIC80 [2]: > 128 µg/mL
- MIC80 [3]: > 128 µg/mL
- MIC80 [4]: > 128 µg/mL
- fractional inhibitory concentration index (FICI) [5]: 2
- MIC80 [6]: > 128 µg/mL

SMILES: OCCn1nc(-c2ccccc2)cc1-c1ccccc1O
- MIC80 [1]: > 128 µg/mL
- MIC80 [2]: > 128 µg/mL
- MIC80 [3]: > 128 µg/mL
- MIC80 [4]: > 128 µg/mL
- fractional inhibitory concentration index (FICI) [5]: 2
- MIC80 [6]: 8 µg/mL (≈ 28.5 µM)

SMILES: COc1ccc(-c2cn[nH]c2-c2c(O)cc(OC)cc2OC)cc1
- MIC80 [1]: > 128 µg/mL
- MIC80 [2]: > 128 µg/mL
- MIC80 [3]: > 128 µg/mL
- MIC80 [4]: > 128 µg/mL
- fractional inhibitory concentration index (FICI) [5]: 2
- MIC80 [6]: > 128 µg/mL

SMILES: COc1ccc(-c2cnn(CCO)c2-c2ccc(O)cc2O)cc1
- MIC80 [1]: > 128 µg/mL
- MIC80 [2]: > 128 µg/mL
- MIC80 [3]: > 128 µg/mL
- MIC80 [4]: > 128 µg/mL
- fractional inhibitory concentration index (FICI) [5]: 2
- MIC80 [6]: > 128 µg/mL

SMILES: Oc1cc(O)c(-c2cc(-c3ccccc3)n[nH]2)c(O)c1
- MIC80 [1]: > 128 µg/mL
- MIC80 [2]: 2 µg/mL
- MIC80 [3]: 8 µg/mL
- MIC80 [4]: > 128 µg/mL
- fractional inhibitory concentration index (FICI) [5]: 0.078
- MIC80 [6]: > 128 µg/mL

SMILES: COc1ccc(-c2cc(-c3ccccc3)[nH]n2)c(O)c1OC
- MIC80 [1]: > 128 µg/mL
- MIC80 [2]: > 128 µg/mL
- MIC80 [3]: > 128 µg/mL
- MIC80 [4]: > 128 µg/mL
- fractional inhibitory concentration index (FICI) [5]: 2
- MIC80 [6]: > 128 µg/mL

SMILES: CCn1cc(-c2ccc(OC)cc2)c(-c2ccc(O)cc2O)n1
- MIC80 [1]: > 128 µg/mL
- MIC80 [2]: > 128 µg/mL
- MIC80 [3]: > 128 µg/mL
- MIC80 [4]: > 128 µg/mL
- fractional inhibitory concentration index (FICI) [5]: 2
- MIC80 [6]: > 128 µg/mL

SMILES: Oc1ccc(-c2cn[nH]c2-c2ccc(O)cc2O)cc1
- MIC80 [1]: > 128 µg/mL
- MIC80 [2]: > 128 µg/mL
- MIC80 [3]: > 128 µg/mL
- MIC80 [4]: > 128 µg/mL
- fractional inhibitory concentration index (FICI) [5]: 2
- MIC80 [6]: > 128 µg/mL

SMILES: COc1ccc(-c2cnn(-c3ccccc3)c2-c2ccc(O)cc2O)cc1
- MIC80 [1]: > 128 µg/mL
- MIC80 [2]: 2 µg/mL
- MIC80 [3]: 16 µg/mL
- MIC80 [4]: > 128 µg/mL
- fractional inhibitory concentration index (FICI) [5]: 0.141
- MIC80 [6]: > 128 µg/mL

SMILES: CCn1ncc(-c2ccc(OC)cc2)c1-c1ccc(O)cc1O
- MIC80 [1]: > 128 µg/mL
- MIC80 [2]: 2 µg/mL
- MIC80 [3]: 32 µg/mL
- MIC80 [4]: > 128 µg/mL
- fractional inhibitory concentration index (FICI) [5]: 0.266
- MIC80 [6]: > 128 µg/mL

SMILES: COc1ccc(-c2cnn(-c3ccc(OC)cc3)c2-c2ccc(O)cc2O)cc1
- MIC80 [1]: > 128 µg/mL
- MIC80 [2]: > 128 µg/mL
- MIC80 [3]: > 128 µg/mL
- MIC80 [4]: > 128 µg/mL
- fractional inhibitory concentration index (FICI) [5]: 2
- MIC80 [6]: > 128 µg/mL

SMILES: COc1ccc(-c2cn(CCO)nc2-c2ccc(O)cc2O)cc1
- MIC80 [1]: > 128 µg/mL
- MIC80 [2]: > 128 µg/mL
- MIC80 [3]: > 128 µg/mL
- MIC80 [4]: > 128 µg/mL
- fractional inhibitory concentration index (FICI) [5]: 2
- MIC80 [6]: > 128 µg/mL

SMILES: COc1ccc(C2=NCCNC(c3ccccc3)=C2)c(O)c1OC
- MIC80 [1]: > 128 µg/mL
- MIC80 [2]: > 128 µg/mL
- MIC80 [3]: > 128 µg/mL
- MIC80 [4]: > 128 µg/mL
- fractional inhibitory concentration index (FICI) [5]: 2
- MIC80 [6]: > 128 µg/mL

SMILES: CCn1ncc(-c2ccc(O)cc2)c1-c1ccc(O)c(C2OC(CO)C(O)C(O)C2O)c1O (stereo not given)
- MIC80 [1]: > 128 µg/mL
- MIC80 [2]: > 128 µg/mL
- MIC80 [3]: > 128 µg/mL
- MIC80 [4]: > 128 µg/mL
- fractional inhibitory concentration index (FICI) [5]: 2
- MIC80 [6]: > 128 µg/mL

SMILES: Oc1ccc(-c2cnn(-c3ccccc3)c2-c2ccc(O)cc2O)cc1
- MIC80 [1]: > 128 µg/mL
- MIC80 [2]: > 128 µg/mL
- MIC80 [3]: > 128 µg/mL
- MIC80 [4]: > 128 µg/mL
- fractional inhibitory concentration index (FICI) [5]: 2
- MIC80 [6]: > 128 µg/mL

SMILES: Oc1ccc(-c2cc(-c3ccccc3)n[nH]2)c(O)c1O
- MIC80 [1]: 8 µg/mL (≈ 29.8 µM)
- MIC80 [2]: > 128 µg/mL
- MIC80 [3]: > 128 µg/mL
- MIC80 [4]: > 128 µg/mL
- fractional inhibitory concentration index (FICI) [5]: 2
- MIC80 [6]: 8 µg/mL (≈ 29.8 µM)

SMILES: Oc1ccccc1-c1cc(-c2ccccc2)nn1-c1ccccc1
- MIC80 [1]: 128 µg/mL (≈ 410 µM)
- MIC80 [2]: 2 µg/mL
- MIC80 [3]: 128 µg/mL
- MIC80 [4]: 128 µg/mL (≈ 410 µM)
- fractional inhibitory concentration index (FICI) [5]: 1.016
- MIC80 [6]: 8 µg/mL (≈ 25.6 µM)

SMILES: Oc1ccc(-c2cn[nH]c2-c2c(O)cc(O)cc2O)cc1
- MIC80 [1]: > 128 µg/mL
- MIC80 [2]: > 128 µg/mL
- MIC80 [3]: > 128 µg/mL
- MIC80 [4]: > 128 µg/mL
- fractional inhibitory concentration index (FICI) [5]: 2
- MIC80 [6]: > 128 µg/mL

SMILES: COc1cc(O)c(C2=NCCNC(c3ccccc3)=C2)c(OC)c1
- MIC80 [1]: 128 µg/mL (≈ 395 µM)
- MIC80 [2]: 2 µg/mL
- MIC80 [3]: 32 µg/mL
- MIC80 [4]: 128 µg/mL (≈ 395 µM)
- fractional inhibitory concentration index (FICI) [5]: 0.266
- MIC80 [6]: 8 µg/mL (≈ 24.7 µM)

SMILES: Oc1ccc(-c2cc(-c3c(O)cc(O)cc3O)[nH]n2)cc1
- MIC80 [1]: > 128 µg/mL
- MIC80 [2]: 0.5 µg/mL
- MIC80 [3]: 1 µg/mL
- MIC80 [4]: > 128 µg/mL
- fractional inhibitory concentration index (FICI) [5]: 0.012
- MIC80 [6]: > 128 µg/mL

SMILES: COc1cc(O)c(-c2cc(-c3ccccc3)[nH]n2)c(OC)c1OC
- MIC80 [1]: 64 µg/mL (≈ 196 µM)
- MIC80 [2]: 2 µg/mL
- MIC80 [3]: 16 µg/mL
- MIC80 [4]: 64 µg/mL (≈ 196 µM)
- fractional inhibitory concentration index (FICI) [5]: 0.266
- MIC80 [6]: 2 µg/mL (≈ 6.13 µM)

SMILES: OCC1OC(c2c(O)ccc(-c3n[nH]cc3-c3ccc(O)cc3)c2O)C(O)C(O)C1O (stereo not given)
- MIC80 [1]: > 128 µg/mL
- MIC80 [2]: > 128 µg/mL
- MIC80 [3]: > 128 µg/mL
- MIC80 [4]: > 128 µg/mL
- fractional inhibitory concentration index (FICI) [5]: 2
- MIC80 [6]: 16 µg/mL (≈ 37.2 µM)

SMILES: COc1ccc(-c2cc(-c3c(O)cc(OC)cc3OC)[nH]n2)cc1
- MIC80 [1]: > 128 µg/mL
- MIC80 [2]: > 128 µg/mL
- MIC80 [3]: > 128 µg/mL
- MIC80 [4]: > 128 µg/mL
- fractional inhibitory concentration index (FICI) [5]: 2
- MIC80 [6]: > 128 µg/mL
